Legend:
[1] = Biodistribution in human lung at 108.7 mg, iv after 3 hrs; type: ADME, organism-based; conditions: read-out: Drug uptake
[2] = Biodistribution in baboon gallbladder at 170 mg, iv after 90 mins; type: ADME, organism-based, Gall bladder; conditions: papio hamadryas, read-out: Drug uptake
Outline: (§1)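 Micro-dose [11C]-labelled drug given i.v. via a radial arm vein to baboons anaesthetised with ketamine (10 mg/kg i.m.), then maintained on oxygen, nitrous oxide and isoflurane (1–4%). Torso PET regions of interest were drawn by hand to give time-activity curves in %ID/cc. µg/ml values were estimated assuming a 10 mg/kg dose, a 17 kg baboon and signal coming from intact drug.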

[3] = Biodistribution in baboon kidney medulla at 170 mg, iv after 15 mins; type: ADME, organism-based; conditions: papio hamadryas, read-out: Drug uptake; outline: as §1
[4] = Biodistribution in baboon whole brain at 170 mg, iv after 90 mins; type: ADME, organism-based; conditions: papio hamadryas, read-out: Drug uptake
Outline: (§2)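 Brain PET ran 90 min after i.v. [11C]-labelled drug in anaesthetised baboons. Whole-brain regions of interest gave time-activity curves in %ID/cc. µg/ml values were estimated from baboon weight (17 kg) and the recommended human daily dose per kg, assuming signal comes from intact drug.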

[5] = Biodistribution in baboon kidney cortex at 170 mg, iv after 60 mins; type: ADME, organism-based; conditions: papio hamadryas, read-out: Drug uptake; outline: as §1
[6] = Biodistribution in baboon kidney cortex at 170 mg, iv after 15 mins; type: ADME, organism-based; conditions: papio hamadryas, read-out: Drug uptake; outline: as §1
[7] = Biodistribution in baboon plasma at 170 mg, iv after 15 mins; type: ADME, organism-based; conditions: papio hamadryas, read-out: Drug uptake
Outline: (§3)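 Anaesthetised baboons received [11C]-labelled drug i.v. (radial arm vein) by PET protocol. Arterial blood was drawn from a popliteal catheter every 5 s for 2 min, then at 2–90 min. Plasma activity is given as %ID/cc. µg/ml values were estimated from the human daily dose per kg scaled to a 17 kg baboon, assuming signal comes from intact drug.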

[8] = Biodistribution in baboon whole brain at 170 mg, iv after 60 mins; type: ADME, organism-based; conditions: papio hamadryas, read-out: Drug uptake; outline: as §2
[9] = Biodistribution in baboon gallbladder at 170 mg, iv after 30 mins; type: ADME, organism-based, Gall bladder; conditions: papio hamadryas, read-out: Drug uptake; outline: as §1
[10] = Biodistribution in baboon kidney cortex at 170 mg, iv after 30 mins; type: ADME, organism-based; conditions: papio hamadryas, read-out: Drug uptake; outline: as §1
[11] = Biodistribution in baboon heart at 170 mg, iv after 60 mins; type: ADME, organism-based; conditions: papio hamadryas, read-out: Drug uptake; outline: as §1
[12] = Biodistribution in baboon Liver at 170 mg, iv after 60 mins; type: ADME, organism-based; conditions: papio hamadryas, read-out: Drug uptake; outline: as §1
[13] = Biodistribution in baboon plasma at 170 mg, iv after 60 mins; type: ADME, organism-based; conditions: papio hamadryas, read-out: Drug uptake; outline: as §3
[14] = Biodistribution in baboon gallbladder at 170 mg, iv after 15 mins; type: ADME, organism-based, Gall bladder; conditions: papio hamadryas, read-out: Drug uptake; outline: as §1
[15] = Biodistribution in baboon lung at 170 mg, iv after 15 mins; type: ADME, organism-based; conditions: papio hamadryas, read-out: Drug uptake; outline: as §1
[16] = Biodistribution in baboon Liver at 170 mg, iv after 90 mins; type: ADME, organism-based; conditions: papio hamadryas, read-out: Drug uptake; outline: as §1
[17] = Biodistribution in baboon whole brain at 170 mg, iv after 30 mins; type: ADME, organism-based; conditions: papio hamadryas, read-out: Drug uptake; outline: as §2
[18] = Biodistribution in baboon plasma at 170 mg, iv after 30 mins; type: ADME, organism-based; conditions: papio hamadryas, read-out: Drug uptake; outline: as §3
[19] = Biodistribution in baboon plasma at 170 mg, iv after 90 mins; type: ADME, organism-based; conditions: papio hamadryas, read-out: Drug uptake; outline: as §3
[20] = Biodistribution in baboon kidney medulla at 170 mg, iv after 30 mins; type: ADME, organism-based; conditions: papio hamadryas, read-out: Drug uptake; outline: as §1
[21] = Biodistribution in baboon heart at 170 mg, iv after 30 mins; type: ADME, organism-based; conditions: papio hamadryas, read-out: Drug uptake; outline: as §1
[22] = Biodistribution in baboon kidney medulla at 170 mg, iv after 60 mins; type: ADME, organism-based; conditions: papio hamadryas, read-out: Drug uptake; outline: as §1
[23] = Biodistribution in baboon Liver at 170 mg, iv after 15 mins; type: ADME, organism-based; conditions: papio hamadryas, read-out: Drug uptake; outline: as §1
[24] = Biodistribution in baboon lung at 170 mg, iv after 90 mins; type: ADME, organism-based; conditions: papio hamadryas, read-out: Drug uptake; outline: as §1
[25] = Biodistribution in baboon lung at 170 mg, iv after 30 mins; type: ADME, organism-based; conditions: papio hamadryas, read-out: Drug uptake; outline: as §1
[26] = Biodistribution in baboon gallbladder at 170 mg, iv after 60 mins; type: ADME, organism-based, Gall bladder; conditions: papio hamadryas, read-out: Drug uptake; outline: as §1
[27] = Biodistribution in baboon Liver at 170 mg, iv after 30 mins; type: ADME, organism-based; conditions: papio hamadryas, read-out: Drug uptake; outline: as §1
[28] = Biodistribution in baboon heart at 170 mg, iv after 90 mins; type: ADME, organism-based; conditions: papio hamadryas, read-out: Drug uptake; outline: as §1
[29] = Biodistribution in baboon kidney cortex at 170 mg, iv after 90 mins; type: ADME, organism-based; conditions: papio hamadryas, read-out: Drug uptake; outline: as §1
[30] = Biodistribution in baboon lung at 170 mg, iv after 60 mins; type: ADME, organism-based; conditions: papio hamadryas, read-out: Drug uptake; outline: as §1
[31] = Biodistribution in baboon kidney medulla at 170 mg, iv after 90 mins; type: ADME, organism-based; conditions: papio hamadryas, read-out: Drug uptake; outline: as §1
[32] = Biodistribution in baboon heart at 170 mg, iv after 15 mins; type: ADME, organism-based; conditions: papio hamadryas, read-out: Drug uptake; outline: as §1
[33] = Biodistribution in iv dosed monkey brain after 6 hrs; type: ADME, organism-based, Macaca mulatta; conditions: rhesus monkey, read-out: Drug uptake

## CO[C@H]1/C=C/O[C@@]2(C)Oc3c(C)c(O)c4cc(c(/C=N/N5CCN([11CH3])CC5)c(O)c4c3C2=O)NC(=O)/C(C)=C\C=C\C(C)[C@H](O)[C@@H](C)[C@@H](O)[C@@H](C)[C@H](OC(C)=O)[C@@H]1C (stereo partly drawn)
[1]
  concentration at 3 h: 1790 ng/g
[2]
  concentration at 1.5 h: 1010 µg/mL
[3]
  concentration at 0.25 h: 36.4 µg/mL
[4]
  concentration at 1.5 h: 1.21 µg/mL
[5]
  concentration at 1 h: 0.43 µg/mL
[6]
  concentration at 0.25 h: 15.8 µg/mL
[7]
  concentration at 0.25 h: 2.81 µg/mL
[8]
  concentration at 1 h: 0.912 µg/mL
[9]
  concentration at 0.5 h: 586 µg/mL
[10]
  concentration at 0.5 h: 6.34 µg/mL
[11]
  concentration at 1 h: 1.93 µg/mL
[12]
  concentration at 1 h: 288 µg/mL
[13]
  concentration at 1 h: 1.14 µg/mL
[14]
  concentration at 0.25 h: 121 µg/mL
[15]
  concentration at 0.25 h: 5.03 µg/mL
[16]
  concentration at 1.5 h: 300 µg/mL
[17]
  concentration at 0.5 h: 1.09 µg/mL
[18]
  concentration at 0.5 h: 1.5 µg/mL
[19]
  concentration at 1.5 h: 1.16 µg/mL
[20]
  concentration at 0.5 h: 11.6 µg/mL
[21]
  concentration at 0.5 h: 5.28 µg/mL
[22]
  concentration at 1 h: 6.73 µg/mL
[23]
  concentration at 0.25 h: 259 µg/mL
[24]
  concentration at 1.5 h: 6.78 µg/mL
[25]
  concentration at 0.5 h: 2.83 µg/mL
[26]
  concentration at 1 h: 983 µg/mL
[27]
  concentration at 0.5 h: 276 µg/mL
[28]
  concentration at 1.5 h: 6.8 µg/mL
[29]
  concentration at 1.5 h: 8.19 µg/mL
[30]
  concentration at 1 h: 2.53 µg/mL
[31]
  concentration at 1.5 h: 9.44 µg/mL
[32]
  concentration at 0.25 h: 7.28 µg/mL

## CO[C@H]1/C=C/O[C@@]2(C)Oc3c(C)c(O)c4cc(c(/C=N/N5CCN([14CH3])CC5)c(O)c4c3C2=O)NC(=O)/C(C)=C\C=C\C(C)[C@H](O)[C@@H](C)[C@@H](O)[C@@H](C)[C@H](OC(C)=O)[C@@H]1C (stereo partly drawn)
[33]
  concentration at 6 h: 870 ng/g

Reference: ChEMBL document CHEMBL1156308 (J Med Chem, 2010)
